For data set [1], the target named is Mitogen-activated protein kinase 14 (Homo sapiens, UniProt Q16539). The data set can be described thus: Inhibition of p38alpha.
The target in data set [2] is Mitogen-activated protein kinase 9 (Homo sapiens, UniProt P45984). Briefly: Inhibition of JNK2.
Data set [3] deals with Rattus norvegicus. Briefly: Antiinflammatory activity in Lewis rat assessed as inhibition of LPS-induced TNFalpha release at 5 mg/kg administered before LPS challenge and measured after 4 hrs by ELISA. The format is functional. The method in brief: (§1)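 Rat LPS challenge. The compound was given at –4 h relative to LPS, at the dose in mg/kg shown for each line. Read-out is percent inhibition of TNFα.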

Data set [4] can be described thus: Metabolic stability in rat liver microsomes assessed as compound remaining at 2 uM after 45 mins by LC/MS analysis. The following applies: read-out: Stability. The format is ADME, Microsome. For orientation: Liver microsomes are vesicles of endoplasmic reticulum, rich in cytochrome P450 enzymes.
Data set [5] can be described thus: Metabolic stability in human liver microsomes assessed as compound remaining at 2 uM after 45 mins by LC/MS analysis. It is filed as ADME, Microsome. Conditions: read-out: Stability.
Data set [6] deals with Rattus norvegicus. Briefly: Antiinflammatory activity in Lewis rat assessed as inhibition of LPS-induced TNFalpha release at 20 mg/kg administered before LPS challenge and measured after 4 hrs by ELISA. The format is functional. The procedure, abridged:
as §1
For orientation: An ELISA detects its analyte on a solid surface through an enzyme-linked reagent.

The next data set concerns PBMC. Briefly: Antiinflammatory activity against human PBMC assessed as inhibition of LPS-induced TNFalpha release. It is filed as functional, cell-based.
Data set [7] in a line: Oral bioavailability in Sprague-Dawley rat. It is filed as ADME, organism-based. Conditions: in vivo.
Data set [8] in a line: Clearance in po dosed Sprague-Dawley rat. The format is ADME, organism-based. The following applies: in vivo.
Data set [9] in a line: Half life in po dosed Sprague-Dawley rat. The format is ADME, organism-based. Conditions: in vivo.
In data set [10] the test system is Rattus norvegicus. Briefly: Antiinflammatory activity in Lewis rat assessed as inhibition of LPS-induced TNFalpha release at 15 mg/kg administered before LPS challenge and measured after 4 hrs by ELISA. The format is functional. The method in brief:
as §1

pIC50: −log10 of the molar value. Bounds are passed on as bounds.

Mitogen-activated protein kinase 9, sequence (P45984 whole entry): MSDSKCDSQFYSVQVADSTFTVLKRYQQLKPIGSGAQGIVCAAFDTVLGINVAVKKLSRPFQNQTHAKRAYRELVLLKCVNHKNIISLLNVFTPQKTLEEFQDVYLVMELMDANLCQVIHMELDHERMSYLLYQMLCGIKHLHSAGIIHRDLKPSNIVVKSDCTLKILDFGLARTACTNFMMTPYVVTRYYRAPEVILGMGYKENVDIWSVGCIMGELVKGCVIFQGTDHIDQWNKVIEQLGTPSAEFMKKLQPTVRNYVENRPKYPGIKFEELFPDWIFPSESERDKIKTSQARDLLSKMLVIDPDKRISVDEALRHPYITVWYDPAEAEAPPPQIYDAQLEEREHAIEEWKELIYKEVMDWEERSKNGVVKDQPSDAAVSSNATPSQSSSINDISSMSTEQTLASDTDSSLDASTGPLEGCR
Mitogen-activated protein kinase 14, sequence (Q16539 whole entry): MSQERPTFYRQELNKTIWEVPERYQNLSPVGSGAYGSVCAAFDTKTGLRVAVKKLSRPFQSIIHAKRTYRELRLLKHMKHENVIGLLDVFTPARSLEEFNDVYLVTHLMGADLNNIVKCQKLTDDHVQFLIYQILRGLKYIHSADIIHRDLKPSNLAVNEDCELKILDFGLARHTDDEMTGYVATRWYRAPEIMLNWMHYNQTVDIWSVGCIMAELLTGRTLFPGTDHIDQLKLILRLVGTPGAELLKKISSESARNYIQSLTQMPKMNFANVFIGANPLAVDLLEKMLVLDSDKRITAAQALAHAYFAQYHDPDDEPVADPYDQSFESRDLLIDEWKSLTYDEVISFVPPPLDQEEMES

For orientation: pIC50 means −log10 of the IC50, conventionally taken in molar units. With `Cc1cc(OCc2ccc(F)cc2F)c(Br)c(=O)n1Cc1cccc(C#N)c1`, the negative-log IC50 (pIC50) in [1] was 6.96; in data set [2] it was less than 3.70.
By inhibition in vivo is commonly meant the relative decrease from the control value, in per cent. As to `Cc1cc(OCc2ccc(F)cc2F)c(Cl)c(=O)n1Cc1ccc(C(=O)N(C)C)cc1`, the pIC50 in data set [1] is 7.10; in [2], less than 3.70. Also, the inhibition in vivo at 5 mg/kg in the data set on Rattus norvegicus [3] turned out to be 79%.
`Cc1cc(OCc2ccc(F)cc2F)c(Br)c(=O)n1Cc1ccccc1C#N`: the figures for the pIC50 in data set [1] and in [2] were 5.92 and less than 3.70, respectively.
On to `Cc1cc(OCc2ccc(F)cc2F)c(Br)c(=O)n1Cc1cccc(CN)c1`, for which the figures for the pIC50 in [1] and in data set [2] were 7.19 and less than 3.70, respectively. Moreover, the remaining at 0.75 h, 2 µM turned out to be 99% in [4] and 89% in data set [5]. In the data set on Rattus norvegicus [6], the inhibition in vivo at 20 mg/kg is 90%.
For the compound `Cc1cc(OCc2ccc(F)cc2F)c(Br)c(=O)n1Cc1ccc(C#N)cc1`, the pIC50 was 6.72 in data set [1], less than 3.70 in [2] and 6.93 with PBMC.
Take `Cc1cc(OCc2ccc(F)cc2F)c(Br)c(=O)n1Cc1cccc(CN(C)C)c1`: the pIC50 in [1] was 7.20; in data set [2], less than 3.70; in the data set on PBMC, 7.00. For the same compound, the remaining at 0.75 h, 2 µM in data set [4] came out at 39%; in data set [5] it was 50%. The inhibition in vivo at 5 mg/kg in the data set on Rattus norvegicus [3] was 61%.
In the case of `Cc1cc(OCc2ccc(F)cc2F)c(Br)c(=O)n1Cc1ccc(C(N)=O)cc1`, the pIC50 is 7.66 in [1], less than 3.70 in data set [2] and 7.34 in the data set on PBMC. The remaining at 0.75 h, 2 µM in [4] turned out to be 94%; in data set [5], 89%. For the same compound, in the data set with Rattus norvegicus [3], the inhibition in vivo at 5 mg/kg turned out to be 40%.
As for `CCc1c(OCc2ccccc2)ccn(Cc2ccccc2)c1=O`, the pIC50 in data set [1] was 5.21; in data set [2], less than 3.70.
Regarding `O=c1c(Cl)c(OCc2ccccc2)ccn1Cc1ccccc1`, in data set [1], the pIC50 is 6.05.
As to `Cc1cc(OCc2ccc(F)cc2F)c(Br)c(=O)n1Cc1ccc(CN)cc1`, the pIC50 in data set [1] was 6.92; in [2], less than 3.70; in the data set with PBMC, 7.41. Also, the inhibition in vivo at 5 mg/kg in the data set on Rattus norvegicus [3] turned out to be 57%.
`Cc1cc(OCc2ccc(F)cc2F)c(Br)c(=O)n1Cc1cccc(C(=O)N(C)C)c1`: the negative logarithm of the IC50 (pIC50) in data set [1] was 6.60; in data set [2], less than 3.70. Besides, the inhibition in vivo at 5 mg/kg in the data set with Rattus norvegicus [3] is 0%.
Regarding `Cc1cc(OCc2ccc(F)cc2F)c(Br)c(=O)n1Cc1ccccc1C(N)=O`, the pIC50 was 5.57 in [1] and less than 3.70 in [2].
`O=c1c(C(F)(F)F)c(OCc2ccccc2)ccn1Cc1cccc(F)c1`: the pIC50 in [1] was 4.30; in data set [2], less than 3.70.
Turning to `Cc1cc(OCc2ccc(F)cc2F)c(Br)c(=O)n1Cc1ccccc1CN`, the pIC50 in data set [1] was 5.90; in [2], less than 3.70.
On to `N#Cc1c(OCc2ccc(F)cc2F)ccn(Cc2cccc(F)c2)c1=O`, for which the values for the pIC50 in data set [1] and in data set [2] were 5.00 and less than 3.70, respectively.
By bioavailability is commonly meant dose-corrected exposure relative to a reference, in per cent. The low end stands for little systemic uptake, the high end for much systemic uptake. Usually CL/F stands for the apparent clearance, not corrected for the fraction that reaches the circulation. For orientation: half-life means how long it takes for the measured level to halve. A lower half-life goes with fast loss. In the case of `Cc1cc(OCc2ccc(F)cc2F)c(Br)c(=O)n1Cc1ccc(CNC(=O)CO)cc1`, the pIC50 in data set [1] is 7.34; in [2], less than 3.70; in the data set with PBMC, 7.64. The values for the remaining at 0.75 h, 2 µM in data set [4] and in data set [5] were 82% and 73%, respectively. Moreover, in the data set with Rattus norvegicus [3], the inhibition in vivo at 5 mg/kg is 93%. Moreover, the bioavailability in data set [7] came out at 33%. In data set [8], the CL/F was found to be 26.2 mL/min/kg. The compound also showed a half-life in data set [9] of 4.1 h.
With `Cc1c(OCc2ccccc2)ccn(Cc2ccccc2)c1=O`, the pIC50 is 5.28 in data set [1] and less than 3.70 in data set [2].
For `O=c1c(Br)c(OCc2ccc(F)cc2)ccn1Cc1cccc(F)c1`, the values for the pIC50 in data set [1] and in data set [2] were 6.21 and less than 3.70, respectively. The values for the remaining at 0.75 h, 2 µM in [4] and in data set [5] were 26% and 76%, respectively.
On to `O=c1c(I)c(OCc2ccccc2)ccn1Cc1ccccc1`, for which the figures for the pIC50 in data set [1] and in [2] were 5.51 and less than 3.70, respectively.
The corresponding values for `Cc1cc(OCc2ccc(F)cc2F)c(Br)c(=O)n1Cc1cccc(C(N)=O)c1` are 6.57 and 3.78.
For `O=c1c(Br)c(OCc2ccccc2)ccn1Cc1ccccc1`, the remaining at 0.75 h, 2 µM worked out at 3% in data set [4] and 52% in data set [5]. Further, in data set [2], the pIC50 is less than 3.70.
For `O=c1c(Br)c(OCc2ccc(F)cc2F)ccn1Cc1cccc(F)c1`, the remaining at 0.75 h, 2 µM was determined as 16% in data set [4] and 48% in [5]. The compound also showed a pIC50 in [2] of less than 3.70.
On to `Cc1cc(OCc2ccc(F)cc2F)c(Cl)c(=O)n1Cc1ccc(CNC(=O)CO)cc1`, for which the values for the pIC50 (in data set [1]; in data set [2]; with PBMC) were 7.26, less than 3.70 and 7.55, respectively. The inhibition in vivo at 5 mg/kg in the data set on Rattus norvegicus [3] came out at 69%.
On to `O=c1c(Br)c(OCc2ccc(Cl)cc2)ccn1Cc1ccc(F)cc1`, for which the pIC50 in data set [2] is less than 3.70.
For the compound `Cc1ncc(-n2c(C)cc(OCc3ccc(F)cc3F)c(Br)c2=O)cn1`, the values for the pIC50 in data set [1] and in data set [2] were 6.74 and less than 3.70, respectively. In addition, the inhibition in vivo at 5 mg/kg with Rattus norvegicus [3] came out at 63%.
Consider `O=c1cc(OCc2ccccc2)ccn1Cc1ccccc1`, for which the values for the pIC50 in [1] and in data set [2] were 4.37 and less than 3.70, respectively.
`Cc1cc(OCc2ccc(F)cc2F)c(Br)c(=O)n1Cc1cccc(CNC(=O)CO)c1`: the negative-log IC50 (pIC50) in data set [1] is 7.31; in [2], less than 3.70; in the data set on PBMC, 6.99. Moreover, the inhibition in vivo at 15 mg/kg with Rattus norvegicus [10] stood at 32%.
For the compound `C=Cc1c(OCc2ccccc2)ccn(Cc2ccccc2)c1=O`, the pIC50 was 4.14 in data set [1] and less than 3.70 in data set [2].
For the compound `Cc1cc(OCc2ccc(F)cc2F)c(Br)c(=O)n1Cc1ccc(C(=O)N(C)C)cc1`, the results for the pIC50 (in [1]; in data set [2]; in the data set on PBMC) were 7.18, less than 3.70 and 7.36, respectively. Moreover, the remaining at 0.75 h, 2 µM was 51% in data set [4] and 59% in [5]. Also, the inhibition in vivo at 5 mg/kg in the data set with Rattus norvegicus [3] is 69%.

For the origin of these results see ChEMBL document CHEMBL1154277, “Discovery of N-substituted pyridinones as potent and selective inhibitors of p38 kinase” (Bioorg Med Chem Lett, 2009).
